Laboratory results reported in ChEMBL document CHEMBL4024790 (J Med Chem, 2018).
Activity calls are given as the source filed them. The rule behind the calls is not given here.

How the values were obtained:
[1] = test system: Mus musculus; test: In vivo effect on phosphorylated CREB level in CD-1 mouse brain hippocampus by immunoassay; type: functional, organism-based
[2] = test system: Liver; test: Drug metabolism in human liver microsomes assessed as 1-(7-methyl-5-(1-methyl-5-(5-(trifluoromethyl)pyridin-2-yl)-1H-pyrazol-4-yl)imidazo[1,5-f][1,2,4]triazin-4-yl)azetidin-3-ol formation at 1 to 50 uM after 1 hr by LC-MS/MS analysis; type: ADME, microsome
In short: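 Rat, dog or human liver microsomes or hepatocytes (P450 0.35–0.5 µM final) incubated with compound at 1, 10 or 50 µM in 100 mM phosphate buffer with 1 mM NADP regenerating system, 37°C for 1 h; quenched with 4 volumes acetonitrile, centrifuged, supernatant evaporated, reconstituted in 5% aqueous acetonitrile and analysed by reversed-phase LC.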

[3] = organism: Canis familiaris; test: Toxicity in dog assessed as effect on CNS up to 1 month by microscopic method; design: species or system Canis lupus familiaris; conditions: in vivo
[4] = Cmax in beagle dog at 0.3 mg/kg, iv by LC-MS/MS analysis; type: ADME, organism-based, Canis lupus familiaris; design: dose 0.3 mg/kg, route intravenous; conditions: in vivo
In short: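 Male Wistar-Han rats given single 1 mg/kg IV; beagle dogs 0.3 mg/kg IV; solution in 20% (w/v) sulfobutyl ether β-cyclodextrin with hydrochloric acid, 1 mL/kg (rat) or 0.4 mL/kg (dog). Blood via carotid artery cannula between 2 min and 24 h into EDTA tubes; plasma analysed by LC-MS/MS with positive electrospray.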

[5] = Terminal half life in beagle dog at 0.3 mg/kg, iv by LC-MS/MS analysis; type: ADME, organism-based, Canis lupus familiaris; conditions: in vivo, read-out: beta t1/2 (converted)
In short: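 Single iv dose to male Wistar-Han rats (1 mg/kg) or dogs (0.3 mg/kg), given as a solution in 20% (w/v) SBECD with HCl. Dose volume 1 mL/kg in rats and 0.4 mL/kg in dogs. Blood taken by carotid artery cannula from 2 min to 24 h into K2EDTA (rat) or K3EDTA (dog) tubes. Plasma analysed by LC-MS/MS with positive electrospray after acetonitrile precipitation with internal standard.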

[6] = target: T1, Cytochrome P450 1A2 (Homo sapiens, UniProt P05177); test: Time-dependant inhibition of recombinant human CYP1A2; type: ADME; conditions: recombinant enzyme
T1 sequence (P05177 whole entry): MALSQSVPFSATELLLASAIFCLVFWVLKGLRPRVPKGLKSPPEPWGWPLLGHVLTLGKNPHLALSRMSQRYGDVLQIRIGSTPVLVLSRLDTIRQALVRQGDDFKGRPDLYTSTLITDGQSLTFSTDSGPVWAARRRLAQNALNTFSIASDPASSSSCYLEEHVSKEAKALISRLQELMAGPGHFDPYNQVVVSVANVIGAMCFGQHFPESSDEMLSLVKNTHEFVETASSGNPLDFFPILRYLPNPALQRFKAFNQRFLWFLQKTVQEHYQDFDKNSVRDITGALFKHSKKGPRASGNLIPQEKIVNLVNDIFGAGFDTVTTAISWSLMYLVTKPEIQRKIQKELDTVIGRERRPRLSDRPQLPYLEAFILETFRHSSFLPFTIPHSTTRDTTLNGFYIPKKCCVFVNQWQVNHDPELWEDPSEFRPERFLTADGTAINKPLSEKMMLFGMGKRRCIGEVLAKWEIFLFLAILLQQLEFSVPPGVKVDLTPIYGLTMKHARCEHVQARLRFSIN

[7] = AUC (0 to infinity) in Wistar Han rat at 1 mg/kg, iv by LC-MS/MS analysis; type: ADME, organism-based; design: dose 1 mg/kg, time infinity, route intravenous; conditions: in vivo
In short: (§1)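 Male Wistar-Han rats received a single IV dose as a solution in 20% (w/v) sulfobutylether-β-cyclodextrin with hydrochloric acid. Blood was drawn by carotid artery cannula into K2EDTA at set times from 2 min to 24 h. Plasma was acetonitrile-precipitated with internal standard and run by positive-ESI LC-MS/MS against standards of 0.61–625 ng/mL. AUC was extrapolated from time 0 to infinity.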

[8] = target: T1, Cytochrome P450 1A2; test: Inhibition of recombinant human CYP1A2; type: ADME; conditions: recombinant enzyme
[9] = AUC (0 to infinity) in beagle dog at 0.3 mg/kg, iv by LC-MS/MS analysis; type: ADME, organism-based, Canis lupus familiaris; design: dose 0.3 mg/kg, route intravenous, time infinity; conditions: in vivo
In short: as §1, with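 “Dogs” for “Male Wistar-Han rats”, “acid, at 0.4 mL/kg.” for “acid.”, “K3EDTA” for “K2EDTA”, “0.61–1250” for “0.61–625”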

[10] = organism: Mus musculus; test: Increase in cGMP level in CD-1 mouse brain hippocampus assessed per nM of unbound brain concentration by immunoassay; type: functional
In short: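 CD-1 mice given compound; brains fixed by focused microwave irradiation, and cortex, striatum and hippocampus dissected and homogenized in 0.5 N HCl, then centrifuged. cGMP in the supernatant measured by enzyme immunoassay. Unbound brain concentration taken from satellite animals. Dose-response and time-course data combined, and a linear Cbu–cGMP model fitted. The Cbu E50 is the projected Cbu giving a 50% rise in cGMP. Statistics by one-way ANOVA with Fisher's PLSD, p<0.05.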

[11] = organism: Mus musculus; test: Increase in cGMP level in CD-1 mouse brain cortex assessed per nM of unbound brain concentration by immunoassay; type: functional
In short: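 CD-1 mice dosed SC (solution in 20% SBE-β-CD with 2 molar equivalents 1N HCl, 1 mL/kg); euthanized by focused microwave irradiation of brain; cortex, striatum, hippocampus homogenized in 0.5 N HCl, centrifuged; cyclic nucleotides in supernatant by enzyme immunoassay. Unbound brain exposure from satellite animals; dose-response and time-course data combined with linear model; one-way ANOVA with Fisher's PLSD.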

[12] = target: T2, Cytochrome P450 2B6 (Homo sapiens, UniProt P20813); test: Time-dependant inhibition of recombinant human CYP2B6; type: ADME; conditions: recombinant enzyme
T2 sequence (P20813 whole entry): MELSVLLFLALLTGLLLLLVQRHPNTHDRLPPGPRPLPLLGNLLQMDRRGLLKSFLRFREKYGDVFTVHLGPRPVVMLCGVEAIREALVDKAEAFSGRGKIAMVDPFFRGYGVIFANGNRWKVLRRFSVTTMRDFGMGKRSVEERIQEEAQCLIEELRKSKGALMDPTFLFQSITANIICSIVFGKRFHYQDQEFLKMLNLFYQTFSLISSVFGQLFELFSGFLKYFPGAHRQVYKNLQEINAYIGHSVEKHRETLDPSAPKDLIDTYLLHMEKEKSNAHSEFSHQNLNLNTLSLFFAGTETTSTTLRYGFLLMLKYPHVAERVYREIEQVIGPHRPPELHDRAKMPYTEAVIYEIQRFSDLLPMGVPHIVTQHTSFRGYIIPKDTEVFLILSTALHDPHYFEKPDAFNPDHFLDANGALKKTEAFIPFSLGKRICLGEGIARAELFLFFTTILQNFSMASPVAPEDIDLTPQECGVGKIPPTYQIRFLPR

[13] = test system: Rattus norvegicus; test: Effect on spontaneous locomotor activity in Long Evans rat at 0.32 to 3.2 mg/kg, sc; type: ADME, organism-based; conditions: in vivo
In short: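 Rats dosed SC at 0.32, 1.0 and 3.2 mg/kg; conditioned avoidance responding also run in combination with risperidone 0.032 mg/kg.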

**Q.** With `Cc1nc(-c2cnn(C)c2-c2ccc(C(F)(F)F)cn2)c2c(N3CCC3)ncnn12` [PF-05180999] as the compound, how does the Activity [1] read?
**A.** Its Activity is “inactive”.

**Q.** What about the Drug metabolism [2] of the same compound?
**A.** The Drug metabolism was “Metabolite_Detected”.

**Q.** And the Activity [3]?
**A.** Its Activity is “Toxic”.

**Q.** And the Cmax [4]?
**A.** The Cmax was 293 ng/mL.

**Q.** What about the half-life [5] of the same compound?
**A.** Its half-life is 5 h.

**Q.** What about the TDI [6] of the same compound?
**A.** The TDI was “Not Active”.

**Q.** And the AUC(0-inf) [7]?
**A.** The AUC(0-inf) was 141 ng·h/mL.

**Q.** What about the “inhibition (INH)” value [8] of the same compound?
**A.** Its value is “Not Active”.

**Q.** What about the AUC(0-inf) [9] of the same compound?
**A.** The AUC(0-inf) was 431 ng·h/mL.

**Q.** What about the Activity [10] of the same compound?
**A.** Its Activity is 0.43%.

**Q.** And the Activity [11]?
**A.** The Activity was 0.63%.

**Q.** What about the TDI [12] of the same compound?
**A.** The TDI was “Not Active”.

**Q.** What about the Activity [13] of the same compound?
**A.** The Activity was “Non-Toxic”.
